# Measured values from PubChem BioAssay AID871 (The Scripps Research Institute Molecular Screening Center, 2007).
# Hit rate of the full screen: of about 190,000 compounds, about 1,800 (0.95%) were called active. The sample holds actives, similar compounds and a random draw of the others, so the mix is not that of the screen.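 The calls were made as follows: active = activation above the screen-wide mean of compound activation plus 3 SD (cut at about 130% in these data); inactive = the rest.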
# Assay: enhancers of STAT3 transcriptional signaling – U3A cells, luciferase, luminescence, MLSCN library, primary screen (AID 871);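 also: 0% = background luminescence of wells with medium and substrate only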
# Conditions: IL-6 STAT3-luciferase reporter, at 5.6 µM, hits give high values, 100% = signal with IL-6 EC80 alone
# Procedure, shortened: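 Material: STAT3-luciferase reporter U3A cells. Controls: IL-6-treated wells, 100% activation. Read-out: % activation versus median of IL-6-stimulated wells. Probe or stimulus: IL-6 stimulus at 33 ng/mL final. Timing: compound 1 h, then IL-6 6 h at 37 °C. Signal: reporter luminescence signal.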
row,SMILES,activation (% of control)
1,COc1ccccc1CCNC(=O)CSc1nnc2ccc(-c3cccnc3)nn12,101% (inactive)
2,Cc1nn(CC2CC2)c(=O)n1N(C)c1ncc(C(F)(F)F)cc1Cl,99.4% (inactive)
3,COc1cccc(-n2cc(C(=O)O)c3ccccc3c2=O)c1,98.5% (inactive)
4,CCc1nnc(NC(=O)[C@@H](NC(=O)c2cccc(C)c2)C(C)C)s1,101% (inactive)
5,O=C(c1ccncc1)N1CCN(c2ccc3ccccc3n2)CC1,90% (inactive)
6,COc1ccc(C(=O)NC(Cc2ccc(OC(=O)c3ccc(OC)cc3)cc2)C(=O)O)cc1 (stereo not drawn),100% (inactive)
7,Cc1ccc(C(=O)N/C(=C/c2ccco2)C(=O)NCCc2c[nH]c3ccccc23)cc1C,134% (active)
8,O=[N+]([O-])c1ccccc1Nc1ccc(O)cc1,104% (inactive)
9,CSc1ccccc1NC(=O)c1cc(C2CC2)on1,122% (inactive)
10,Fc1ccc(-c2nnc(CSc3nnc(-c4ccc5c(c4)OCO5)o3)o2)cc1,102% (inactive)
11,Cc1csc2ncc(C(=O)N(Cc3ccccc3)c3ccccn3)c(=O)n12,144% (active)
12,Cc1ccnc(NS(=O)(=O)c2ccc(NC(=O)c3ccc(S(=O)(=O)N4CCOCC4)cc3)cc2)n1,100% (inactive)
13,CN(Cc1cccs1)C(=O)Cc1c[nH]c2ccccc12,86% (inactive)
14,CC(C)CNC(=O)COC(=O)/C=C/c1ccccc1[N+](=O)[O-],145% (active)
15,Cn1cccc1-c1nc2ccccc2n1C,89.2% (inactive)
16,C/C(=N\c1nc2ccccc2n1C)c1cc(Cl)ccc1O,137% (active)
17,Cc1ccc2c(c1)c1ncnc(N3CCc4ccccc4C3)c1n2C,133% (active)
18,COc1cc(NC(=O)COc2ccccc2Cl)ccc1NC(=O)C(C)C,84.8% (inactive)
19,COc1cccc(-n2c(=S)[nH]c3c(oc4ccccc43)c2=O)c1,136% (active)
20,Cc1ccc2cc(C)c(N3CCC(C)CC3)nc2c1,86.1% (inactive)
21,Cc1cc(O)cc(O)c1C(=O)Cc1cnn(-c2ccccc2)c1,92.8% (inactive)

row,SMILES,activation (% of control)
1,COc1ccc(C(=O)Nc2ccccc2C(=O)N/N=C/c2ccccc2OC)cc1,105% (inactive)
2,N#Cc1c(C(F)(F)F)cc(-c2ccccc2)nc1SCC(=O)N1CCOCC1,107% (inactive)
3,COc1cccc(NC(=O)C(Sc2nnnn2C)c2ccccc2)c1 (stereo not drawn),88.9% (inactive)
4,O=C(CSc1ccccc1F)NC1CCS(=O)(=O)C1 (stereo not drawn),95.7% (inactive)
5,O=C(CC1SCCNC1=O)Nc1ccc(Cl)cc1 (stereo not drawn),105% (inactive)
6,O=C1NC(c2ccccc2)=NC1(Nc1ccccn1)C(F)(F)F (stereo not drawn),100% (inactive)
7,O=C(NCC1CCCCC1)c1cc(S(=O)(=O)N2CCCCC2)ccc1N1CCOCC1,104% (inactive)
8,O=C(CNCc1ccco1)Nc1cc(S(=O)(=O)N2CCOCC2)ccc1N1CCCC1,114% (inactive)
9,CC(=O)Nc1ccc(NC(=O)COc2ccccc2C(=O)Nc2cccc(Cl)c2Cl)cc1,136% (active)
10,Cc1sc2nc(CC(N)=O)[nH]c(=O)c2c1-c1ccccc1,96.5% (inactive)
11,O=[N+]([O-])c1cccc(Nc2c3ccccc3nc3ccccc23)c1,109% (inactive)
12,COc1cc(/C=N/Nc2ccc(C)cc2)cc(Br)c1O,115% (inactive)
13,Cc1ccc(OCc2nnc(SC3CCc4ccccc4C3=O)n2C)cc1 (stereo not drawn),144% (active)
14,Cc1ccc(NC(=O)c2sc3nc(N)c(C#N)cc3c2N)cc1,100% (inactive)
15,CCC1CCCCN1C(=S)Nc1ccc(SC(F)F)cc1 (stereo not drawn),94.3% (inactive)
16,Cn1cc(CN2CCCC(CO)C2)c(-c2ccc(Oc3ccccc3)cc2)n1 (stereo not drawn),108% (inactive)
17,Cc1ccc(-c2cc(C(=O)Nc3nn[nH]n3)c3ccccc3n2)c(C)c1,140% (active)
18,COC(=O)c1[nH]c2ccccc2c1NS(=O)(=O)c1ccc(OC)cc1OC,149% (active)
19,Cc1ccccc1OCCOc1ccc([N+](=O)[O-])cc1/C=N/n1cnnc1,111% (inactive)
20,COc1ccc(C)cc1NC(=O)c1[nH]c(C)c(C(C)=O)c1C,147% (active)
21,CC(NC(=O)COC(=O)C1CCN(S(=O)(=O)c2ccccc2C(F)(F)F)CC1)c1ccccc1 (stereo not drawn),106% (inactive)

row,SMILES,activation (% of control)
1,CCCC(C)C(=O)OCC(=O)Nc1c(Br)cc(C)cc1Br (stereo not drawn),102% (inactive)
2,CCOC(=O)C1(Cc2cccc(OC)c2)CCN(C(C)COC)CC1 (stereo not drawn),108% (inactive)
3,COc1ccccc1N1CCN(C(=O)c2cc(-c3ccc(Cl)c(Cl)c3)on2)CC1,91.7% (inactive)
4,COC(=O)c1[nH]c2ccccc2c1NC(=O)CN1CCCc2ccccc21,154% (active)
5,CC(=O)c1c(C)[nH]c(C(=O)NCc2ccc(C)cc2)c1C,92.2% (inactive)
6,Cc1ccc(Cn2c(C)nc3c(c2=O)c2nc4ccccc4nc2n3Cc2ccco2)cc1,107% (inactive)
7,CC(C)OCCCNC(=S)N1CCC(C(=O)c2ccc3c(c2)OCCO3)CC1,102% (inactive)
8,c1ccc2[nH]c(-c3nc4ccccc4[nH]3)nc2c1,63.1% (inactive)
9,COc1nc(N=C(N)N)nc2c(C)cccc12,172% (active)
10,O=C(O/N=C(/c1ccccc1)c1ccncc1)c1ccccc1[N+](=O)[O-],113% (inactive)
11,CC1=NNC(=O)C1CCC(=O)N/N=C\c1ccc(Cl)c(Cl)c1 (stereo not drawn),108% (inactive)
12,O=C1CCCN1CCCNc1ncnc2c1[nH]c1ccccc12,151% (active)
13,Cc1scc(C(=O)NNC(=S)NCC(C)C)c1C,97.6% (inactive)
14,Cc1ccc(S(=O)(=O)c2ccc(Cl)cc2)cc1S(=O)(=O)NC(C(=O)O)C(C)C (stereo not drawn),102% (inactive)
15,COc1cc(OC)cc(C(=O)N[C@H](C(=O)OCC(=O)NC(C)c2ccccc2)C(C)C)c1 (stereo partly drawn),102% (inactive)
16,COc1ccccc1N1CCN(C(=O)c2ccc(Cl)c(S(=O)(=O)N3CCCC3)c2)CC1,97% (inactive)
17,Cc1cc(O)ccc1-c1cnc2ccccc2n1,102% (inactive)
18,Cc1c(Cl)cnc(NC(=O)COC(=O)c2ccc(S(=O)(=O)NCc3ccco3)cc2)c1Cl,103% (inactive)
19,COc1ccc(C)cc1NC(=O)c1ccc(-c2ccc(C(C)=O)cc2)o1,78.6% (inactive)
20,COc1cccc(C(=O)Oc2cc(C)[nH]c(=O)c2[N+](=O)[O-])c1,101% (inactive)
21,CC(=O)OCc1cc2cc(C)ccc2[nH]c1=O,103% (inactive)
